14-3-3 Bad inh – inhibitors of 14-3-3 zeta/Bad binding, primary screen, biochemical, TR-FRET, bovine 14-3-3 zeta. 220,000 tested, 0.71% active. inhibition, % at 21.7 µM. 14-3-3 protein zeta/delta (Bos taurus), P63103. TR-FRET 14-3-3zeta/Dy647-pBad peptide displacement, 1 h;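 active = inhibition above about 70%, limit read from the data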;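 also: 0% = full 14-3-3 plus peptide FRET controls and 100% = background without 14-3-3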
KCC2 mod – KCC2 cotransporter modulators, thallium flux, primary screen, cell-based, HEK293 KCC2, FluoZin-2 fluorescence, MLSMR | Solute carrier family 12 member 5 (Homo sapiens), Q9H2X9 | KCC2 cells, thallium flux FluoZin-2 fluorescence | 190,000 tested, 2.2% active | B-score of Tl+ flux slope (higher = more flux/activation; lower = inhibition) at 10 µM;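 active = thallium flux slope and its plate-corrected score both differing from the plate sample mean at a set confidence after two filtering rounds, in either direction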;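 also: slope of fluorescence scaled to starting intensity during 10 to 20 s after thallium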
p47phox inh – p47phox/p22phox peptide binding inhibitors, primary screen, biochemical, uHTS, NADPH oxidase regulatory subunit | Neutrophil cytosol factor 1 (Homo sapiens), P14598 | fluorescence polarization, 2 h | inhibition, % at 24.7 µM | 220,000 tested, 0.53% active | AID 1274, 2008;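 active = inhibition above about 30%, limit read from the data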;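 also: 0% = p47phox with labelled peptide and 100% = labelled peptide alone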
Target sequence (P14598 whole entry, looked up): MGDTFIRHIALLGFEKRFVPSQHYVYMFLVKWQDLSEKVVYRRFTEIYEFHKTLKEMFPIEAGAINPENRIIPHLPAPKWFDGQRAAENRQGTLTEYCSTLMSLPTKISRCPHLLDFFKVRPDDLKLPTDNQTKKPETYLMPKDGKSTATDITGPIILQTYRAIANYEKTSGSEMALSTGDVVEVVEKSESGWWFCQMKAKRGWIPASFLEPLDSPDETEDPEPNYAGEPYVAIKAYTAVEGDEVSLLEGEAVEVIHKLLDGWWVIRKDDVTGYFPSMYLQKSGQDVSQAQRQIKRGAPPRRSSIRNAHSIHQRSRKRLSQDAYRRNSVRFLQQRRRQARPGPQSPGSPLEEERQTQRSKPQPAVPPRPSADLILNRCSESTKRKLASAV
WT yeast gro inh – growth inhibition of WT strain, primary screen, mitochondrial fusion inhibitor project, WT and mutant strains, chemical genetic. 190,000 tested, 2.1% active. inhibition, % at 10 µM. AID 1362, 2008. mitochondrial fusion phenotypic screen; in the data active = inhibition above about 58%; tested in S. cerevisiae
ROMK mod – ROMK potassium channel modulators, primary screen, cell-based, thallium flux, MLSMR library | 130,000 tested, 2% active | Tet-inducible ROMK, thallium flux fluorescence; actives lie on both sides | B-score at 10 µM;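 active = signal ratio slope over the read window, or its plate-corrected B-score, at least 3 SD from the plate mean, either direction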;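 also: B-score of the F/F0 ratio slope over 7 to 12 s after thallium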
RBBP9 inhibitor – human RBBP9 inhibitors, primary screen, biochemical, fluorescence polarization, FP-Rh probe, HTS | recombinant RBBP9 | inhibition, % at 7.94 µM | 220,000 tested, 0.2% active;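 active = inhibition above the campaign mean of all tested compounds plus 3 SD, cut at about 14% in these data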;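 also: plate controls were DMSO wells with RBBP9 for no effect and wells lacking RBBP9 protein for full effect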
Target sequence (O75884 whole entry, looked up): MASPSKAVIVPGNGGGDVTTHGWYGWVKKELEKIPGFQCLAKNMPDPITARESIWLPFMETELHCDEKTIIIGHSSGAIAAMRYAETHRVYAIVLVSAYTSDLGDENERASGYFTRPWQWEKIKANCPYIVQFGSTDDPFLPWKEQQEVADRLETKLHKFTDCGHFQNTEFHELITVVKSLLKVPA
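System: RBBP9 protein / Quantity: 2.5 µM RBBP9 dispensing solution, before mixing / Also added: Serine-hydrolase probe FP-Rh, 375 nM pre-mixing / Dosing: 7.94 µM single dose, 0.794% DMSO / Timing: enzyme-compound preincubation 30 min, then probe labeling 45 min, 25 °C / Signal: FP readout at 525/598 nm / Controls: DMSO-treated enzyme wells and wells lacking RBBP9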
KCC2 secondary – KCC2 modulators in sodium-free buffer, confirmation, cell-based, HEK293 KCC2, thallium flux, secondary assay; normalised thallium flux (F/F0 slope) at 10 µM; AID 1713, 2009; FluoZin2 fluorescence; hits give high values; shares compounds with KCC2 mod; 3,700 tested, 15% active;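 active = thallium flux slope above the same plate's solvent-only control mean plus 3 SD; inconclusive = the two replicate wells disagree; inactive = no significant difference from solvent-only control wells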
KCC2 bumet counter – thallium flux persisting under bumetanide in KCC2 cells, confirmation, counter-screen for KCC2 modulator project, cell-based, HEK293 KCC2, FluoZin2, secondary assay 3; shares compounds with KCC2 mod; normalized thallium flux at 10 µM; AID 1714, 2009; HEK293-KCC2 + bumetanide/ouabain; hits give high values; 3,700 tested, 49% active;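 active = thallium entry rate above the same plate's blocked-transporter control wells by more than 3 SD; inconclusive = the two repeat wells disagree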;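 also: raw slope of fluorescence over initial fluorescence between 10 and 20 s after thallium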
KCC2 sec2 – KCC2 modulators without ouabain present, confirmation, cell-based, HEK293 KCC2, thallium flux, FluoZin2, secondary assay 2 | thallium flux FluoZin2 fluorescence; actives lie on both sides; F/F0 rise rate, 10–20 s post-thallium | 3,700 tested, 23% active | shares compounds with KCC2 mod | normalized thallium flux at 10 µM;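 active = thallium flux slope more than 3 SD above or below the plate's solvent-only control mean, mostly below; inconclusive = the two repeat wells disagreed; inactive = no significant shift from solvent-only controls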;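 also: raw slope with 0.1% DMSO as baseline and bumetanide as block control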
HEK counter1 – thallium flux modulation in parental HEK cells, confirmation, counter-screen for KCC2 modulator project, cell-based, counterscreen 1; shares compounds with KCC2 mod; HEK293 parental cells, thallium flux FluoZin2, ouabain; baseline-ratio fluorescence slope, 10–20 s after thallium; thallium flux rate (normalised fluorescence) at 10 µM; 3,700 tested, 46% active;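 active = thallium flux rate significantly above the same plate's solvent-only control wells, beyond their mean plus 3 SD; inconclusive = the two replicate wells gave conflicting results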
KCC2 retest ouab – KCC2 inhibitors and activators, ouabain retest, confirmation, HEK-KCC2 cells. HEK293-KCC2, thallium flux FluoZin2 fluorescence; bidirectional: low = inhibitor, high = activator. raw Tl+ flux slope (below DMSO = inhibition, above = activation) at 10 µM. 3,700 tested, 48% active. shares compounds with KCC2 mod;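 active = thallium flux slope beyond 3 SD from same-plate DMSO control mean in most replicates, usually higher, sometimes lower; inconclusive = repeat tests gave conflicting results; inactive = no significant difference from controls in most replicates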;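 also: slope of initial-normalized fluorescence between seconds 10 and 20 after thallium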
HEK counter2 – native HEK Tl+ uptake effects, second counter-screen – HEK cells, counterscreen 2, counter-screen for KCC2 modulator project, confirmation; shares compounds with KCC2 mod; HEK293 parental, thallium flux FluoZin-2 fluorescence slope; thallium flux slope at 10 µM; 3,700 tested, 33% active;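 active = thallium flux slope above the same plate's solvent-control mean plus 3 SD in both duplicate wells; inconclusive = duplicate wells that disagreed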;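 also: run without ouabain in cells lacking the KCC2 cotransporter; slope of fluorescence scaled to its starting value between 10 and 20 s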
Starred values were filed as active, the others as inactive. Rows were chosen to be rich in hits. Some 5.8% of all compounds tested hit in one or more screens of this group.

What do the screens show for `CN1c2ccccc2Oc2nnc(N3CCN(Cc4ccccc4)CC3)cc21`?
14-3-3 Bad inh: 19; KCC2 mod: -4*; p47phox inh: 16; WT yeast gro inh: 26; ROMK mod: -0.032; RBBP9 inhibitor: -10; KCC2 secondary: 0.0053; KCC2 bumet counter: inconclusive; KCC2 sec2: 0.021*; HEK counter1: 0.0065; KCC2 retest ouab: inconclusive; HEK counter2: 0.011

Results for O=C(Nc1nnc(-c2ccc3c(c2)CCCC3)o1)C1COc2ccccc2O1 (stereo unspecified) ?
14-3-3 Bad inh: 14; p47phox inh: -15; WT yeast gro inh: 69; RBBP9 inhibitor: -3

What do the screens show for `COc1ccccc1-c1nnc2sc(COc3ccc(F)cc3)nn12`?
KCC2 mod: -3.9*; p47phox inh: 0; ROMK mod: -3.1; RBBP9 inhibitor: -4; KCC2 secondary: 0.0066; KCC2 bumet counter: 0.0048; KCC2 sec2: inconclusive; HEK counter1: 0.0059*; KCC2 retest ouab: 0.015*; HEK counter2: inconclusive

What do the screens show for `CCn1nc(C)c(/C=N/NC(=S)Nc2ccc(Cl)cc2Cl)c1C`?
14-3-3 Bad inh: 10; KCC2 mod: 4.5*; p47phox inh: 10; WT yeast gro inh: 12; ROMK mod: 1.3; RBBP9 inhibitor: -3; KCC2 secondary: 0.0082; KCC2 bumet counter: 0.01*; KCC2 sec2: 0.031; HEK counter1: 0.0084*; KCC2 retest ouab: inconclusive; HEK counter2: inconclusive

What do the screens show for `CC(C)(CO)NC(=S)NCc1ccco1`?
14-3-3 Bad inh: -6; KCC2 mod: 0.76; p47phox inh: -19; RBBP9 inhibitor: 2

What do the screens show for `Cc1cccc(NC(=S)N=Nc2c(O)n(CN3CCOCC3)c3ccccc23)c1C`?
14-3-3 Bad inh: -5; KCC2 mod: 5.3*; p47phox inh: -13; WT yeast gro inh: 69*; RBBP9 inhibitor: -4; KCC2 secondary: 0.024*; KCC2 bumet counter: 0.021*; KCC2 sec2: 0.035; HEK counter1: 0.012*; KCC2 retest ouab: 0.026*; HEK counter2: 0.012*

What do the screens show for `O=C(c1ccc(=O)[nH]n1)N1CCc2ccccc2C1`?
14-3-3 Bad inh: -1; KCC2 mod: 0.00031; p47phox inh: -8; RBBP9 inhibitor: -8

How did Cc1ccc(C(=O)Nc2nnc(-c3ccco3)o2)cc1C do in these assays?
14-3-3 Bad inh: 5; KCC2 mod: 8*; p47phox inh: -10; WT yeast gro inh: 19; RBBP9 inhibitor: 1; KCC2 secondary: 0.013*; KCC2 bumet counter: 0.039*; KCC2 sec2: 0.029; HEK counter1: 0.019*; KCC2 retest ouab: 0.038*; HEK counter2: 0.011*

What do the screens show for `NC(=O)CCS(=O)(=O)c1ccc(Cl)cc1`?
14-3-3 Bad inh: -1; p47phox inh: 6; WT yeast gro inh: -2; RBBP9 inhibitor: 1

What do the screens show for `C=C(C)CNC(=S)N/N=C/C1=CCC2CC1C2(C)C` (stereo unspecified)?
14-3-3 Bad inh: -9; KCC2 mod: 1.3; p47phox inh: -11; WT yeast gro inh: 64; RBBP9 inhibitor: 2

How did CNc1ccccc1C(C)(C)c1cc(-c2cccc([N+](=O)[O-])c2)no1 do in these assays?
14-3-3 Bad inh: 0; KCC2 mod: -1.8; p47phox inh: -60; WT yeast gro inh: 52; ROMK mod: -1.1; RBBP9 inhibitor: -12

What do the screens show for `COc1cc(/C=N/N(C)c2ccccc2)ccc1O`?
14-3-3 Bad inh: 12; KCC2 mod: -4.1*; p47phox inh: -9; WT yeast gro inh: 19; ROMK mod: -0.51; RBBP9 inhibitor: 7; KCC2 secondary: 0.006; KCC2 bumet counter: 0.0047; KCC2 sec2: 0.025*; HEK counter1: 0.0069; KCC2 retest ouab: inconclusive; HEK counter2: 0.01

Results for Cc1cccc(C)c1NC(=O)CN(c1ccccn1)S(=O)(=O)c1ccccc1 ?
14-3-3 Bad inh: 6; KCC2 mod: 1.9; p47phox inh: 1; WT yeast gro inh: -15; RBBP9 inhibitor: -8

Results for COCCN1C(=O)/C(=C/c2cc3c(cc2Br)OCO3)NC1=S ?
14-3-3 Bad inh: -12; KCC2 mod: 21*; p47phox inh: -3; WT yeast gro inh: 16; ROMK mod: 0.54; RBBP9 inhibitor: -1; KCC2 secondary: 0.0058; KCC2 bumet counter: 0.047*; KCC2 sec2: 0.041*; HEK counter1: 0.035*; KCC2 retest ouab: 0.041*; HEK counter2: 0.033*

Screening data: PubChem, several laboratories
